Lmaj promast – Leishmania major promastigote growth inhibition. Leishmania major promastigotes, resazurin fluorescence viability. inhibition, % at 10 µM. 9% of 200,000 active. AID 1063; in the data active = inhibition above about 50%;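 note: promastigotes grown with compound for 44 hours at 28 °C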
bCat KO growth – beta-catenin-lacking colon tumor cell growth suppression. HCT116 beta-catenin knockout viability, CellTiter-Glo, 60 h; active compounds read low. AID 818. viability, % at 10 µM. 1.5% of 140,000 active;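 active = viability at or under a set limit, the compound median less 4 SD, cut at about 6% in these data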;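 note: 0% = Hyamine 1622 control at 20 µM and 100% = untreated cell control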
PMI act – activators of human phosphomannose isomerase; purified human PMI, coupled resazurin fluorescence, 20 min; active compounds read high; 1 = vehicle control, 0 substrate-free wells; AID 1214; P34949; activation factor at 20 µM; 0.005% of 190,000 active;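 active = activation factor of 2 or more at 20 µM, relative to plate controls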
Target sequence (P34949 whole entry, looked up): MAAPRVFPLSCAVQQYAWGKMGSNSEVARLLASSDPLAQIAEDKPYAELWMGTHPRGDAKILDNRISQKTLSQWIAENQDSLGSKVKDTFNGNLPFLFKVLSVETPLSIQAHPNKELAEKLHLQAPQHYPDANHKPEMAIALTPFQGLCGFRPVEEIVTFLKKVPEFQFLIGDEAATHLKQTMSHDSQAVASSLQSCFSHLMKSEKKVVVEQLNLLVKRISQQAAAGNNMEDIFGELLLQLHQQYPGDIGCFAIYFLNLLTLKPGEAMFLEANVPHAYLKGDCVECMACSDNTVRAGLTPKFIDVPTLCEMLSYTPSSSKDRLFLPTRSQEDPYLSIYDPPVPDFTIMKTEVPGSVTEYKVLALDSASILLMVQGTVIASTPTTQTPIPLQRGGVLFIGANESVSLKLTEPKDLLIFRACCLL
PMI act hi M6P – increases human PMI activity with near-saturating mannose 6-phosphate; AID 1216; P34949; activation factor at 20 µM; 0.34% of 190,000 active; coupled PMI enzyme assay, resazurin fluorescence, 20 min; active compounds read high; 1 = untreated enzyme, 0 = substrate-free blank;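 active = activation factor of 2 or more at 20 µM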
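Test system: human phosphomannose isomerase with PGI, G6PDH, diaphorase coupling enzymes; Amount: PMI at 15 ng/mL final; Reagent: Mannose-6-phosphate 1.0 mM (near-saturating) plus 0.22 mM NADP+; Timing: 20 min, room temperature; Technique: resorufin fluorescence at Ex 544/Em 590 nm; Dosing: 20 µM single dose.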
PTEN del growth – PTEN-deleted cell growth suppression | HCT116 PTEN-null viability, CellTiter-Glo, 60 h; active compounds read low | viability, % at 10 µM | 1.2% of 140,000 active | AID 827;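 active = viability at or below a set limit, 4 SD under the median of all tested compounds, cut at about 3.7% in these data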;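 note: PTEN knockout HCT116 line with beta catenin targeted HCT116 as companion control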
Numbers without * were called inactive; nt = not tested or not shown. Sampled rows, rich in hits. Any-hit rate of the full collection: about 9.6%.

SMILES	Lmaj promast	bCat KO growth	PMI act	PMI act hi M6P	PTEN del growth
CCOc1ccc(OCCNC2CCCC2)cc1	84*	84	1	1.1	97
c1ccc(CN(Cc2ccco2)C(c2ccncc2)c2nnnn2C2CCCC2)cc1 (stereo not drawn)	95*	77	1	0.9	86
Cc1ccc(-n2c3nc(=O)[nH]c(=O)c-3cc3cc([N+](=O)[O-])ccc32)cc1C	94*	13	0.9	1	11
Cc1ccnc(SCc2cc(=O)c(OC(=O)c3ccc(S(=O)(=O)N(C)C)cc3)co2)n1	-4	94	0.8	0.8	95
CCN(CC)c1ccc(NC(=O)COc2ccccc2C)cc1S(=O)(=O)Nc1ccccc1OC	42	87	0.6	1	83
COc1cccc2[nH]c3c(N4CC(C)CC(C)C4)ncnc3c12 (stereo not drawn)	100*	55	1	1	57
CNC(=O)NC(=O)C(C)OC(=O)CCCSc1nc2ccccc2s1 (stereo not drawn)	65*	88	1	1	87
COc1ccc(NC(=O)/C(C#N)=C\C=C\c2ccco2)cc1	-1	9	0.8	0.8	14
CCOC(=O)c1ccc(NC(=O)NC2CC3CCC(C2)N3Cc2nnnn2Cc2ccco2)cc1 (stereo not drawn)	1	84	0.9	1	91
Cc1ccc(Cl)cc1-n1ncc2c(NNC(=O)c3ccco3)ncnc21	-7	nt	0.9	0.8	nt
COc1cccc(/C=C/C(=O)c2cccc([N+](=O)[O-])c2)c1	98*	nt	1	0.9	nt
O=C(c1ccccc1)c1cnc2ccc(Cl)cc2c1N1CCOCC1	20	nt	1.2	1.1	nt
CCn1cc(C(=O)N=c2sc3ccccc3n2C)c(=O)c2ccc(C)nc21	89*	nt	nt	nt	nt
CNC(=S)N1N=C(c2ccc(OC)cc2)CC1c1ccc(Cl)cc1Cl (stereo not drawn)	100*	nt	0.9	0.9	nt
Cc1ccc(NC(=S)NC2CC3CCC(C2)N3Cc2ccco2)c(C)c1 (stereo not drawn)	89*	67	0.8	0.9	85
Cc1cc(C(=O)N2CCN(Cc3ccc4c(c3)OCO4)CC2)cs1	-7	94	0.9	0.9	101
CC(C)OCCCn1c(=N)c(C(N)=S)cc2c(=O)n3ccccc3nc21	100*	58	1.4	1.6	58
Nc1c(C(=O)NCc2ccccc2)c2nc3ccccc3nc2n1CCCN1CCOCC1	41	7	0.8	0.5	4
CCOc1ccc(C(=O)Nc2cc(S(=O)(=O)Nc3ccccc3Cl)ccc2N2CCOCC2)cc1	97*	80	1.1	1	84
Fc1ccc(Cn2cnc3ccccc32)cc1	16	100	1.1	1.1	102
Cc1cc2c3c(c1)C1(C(=O)N3C(C)(C)CC2C)C(C#N)=C(N)Oc2cc(O)ccc21 (stereo not drawn)	100*	74	0.8	0.8	71
CCn1c(/C=C/Nc2ccccc2)[n+](CC)c2ccc(Cl)cc21	91*	47	1.2	1.2	47
Cc1ccc(SCc2nc(N)nc(Nc3ccccc3C)n2)c(C)c1	60*	84	1	1	85
Cc1ccc(NC(=S)c2nc3ccccc3[nH]2)c(C)c1	87*	44	1	1	49
O=C(N/N=C/c1ccncc1)c1ccccc1	-6	91	1.1	1	97
SMILES	Lmaj promast	bCat KO growth	PMI act	PMI act hi M6P	PTEN del growth
C/C(=N\Nc1nc2ccccc2[nH]1)c1ccc(Cl)s1	90*	49	0.9	1	59
COc1ccc(C/C(=N\O)c2ccc(OC)cc2)cc1	7	98	0.9	0.9	85
CCOc1ccc(Br)cc1CNCCN1CCOCC1	11	92	1.1	1.1	99
CC1=CC(C)(C)N(S(=O)(=O)c2ccc(C)cc2)c2ccc(C)cc21	100*	15	1	1	17
Nc1nc(SCC(=O)Nc2ccc3c(c2)OCO3)n[nH]1	-1	nt	1	1	nt
CCN1/C(=C\c2ccc3cc(C)ccc3[n+]2CC)Sc2cc(C)c(C)cc21	100*	nt	0.5	0.9	nt
CC(=O)c1ccccc1OCC(O)CN1CCN(C(c2ccccc2)c2ccccc2)CC1 (stereo not drawn)	41	38	0.8	0.9	37
Cc1ccc(NC(=S)Nc2ccc3cn[nH]c3c2)c(C)c1	39	nt	0.8	0.6	nt
COc1ccc(N2CCN(C(=O)c3ccc(CS(=O)(=O)c4ccc(OC)cc4)o3)CC2)cc1	81*	83	1	1	89
COc1ccc(S(=O)(=O)N2CCCCC2)cc1NC(=O)c1ccc(=O)[nH]c1	-1	nt	1	0.9	nt
Cc1cc(C(=O)c2ccccc2)c(NC(=O)CCl)s1	100*	102	0.8	0.9	104
CC(C)c1ccccc1NC(=O)C1CN(S(=O)(=O)c2ccccc2)CCN1S(=O)(=O)c1ccccc1 (stereo not drawn)	7	97	0.8	0.8	89
CCC(CC)C(=O)NCCc1ccc(F)cc1	-5	87	1	1	93
Cc1cc(C)n(-c2cc(N3CCN(S(=O)(=O)c4ccc5ccccc5c4)CC3)ccc2[N+](=O)[O-])n1	59*	73	0.8	0.7	79
Cc1ccc(OCCCn2ccnc2)c([N+](=O)[O-])c1	72*	98	1	1	107
Cc1cccc(C)c1N1C(=O)c2cccc([N+](=O)[O-])c2C1=O	7	92	1.1	1	92
O=C(CN(C(=O)c1cc2c(s1)CCC2)C1CCCC1)NCc1cccs1	22	49	1	1	44
CN1CCN(CC(O)COCCOc2ccc(Br)cc2)CC1 (stereo not drawn)	-8	82	1.2	1.1	92
COc1ccccc1-c1cc(C(=O)N/N=C/c2ccc(C)s2)c2ccccc2n1	83*	68	0.9	0.9	77
Clc1ccc(OCCSc2ncccn2)c(Br)c1	1	nt	1	1	nt
CN1CCN(CC(=O)n2c3c(c4ccccc42)CCCC3)CC1	75*	92	0.8	0.5	92
COc1ccc(NS(=O)(=O)c2cccc(NC(=O)CCS(=O)(=O)c3ccccc3)c2)cc1	46	87	0.8	0.9	84
O=[N+]([O-])c1ccc(C=Nc2ccc(Cl)c([N+](=O)[O-])c2)s1	100*	nt	0.9	0.8	nt
CCc1ccccc1NC(=O)Nc1cccn(Cc2ccc(F)cc2)c1=O	0	nt	0.9	0.9	nt
CCNc1nc(NCC)nc(SCCOC(=O)COc2ccc(Cl)cc2Cl)n1	-3	91	0.9	0.9	102
CC(C)N1C(=O)/C(=C\c2nc3ccccc3c(=O)[nH]2)c2ccccc21	100*	17	1.1	1	13
Cc1ccc(OCCOCCOc2cccc3cccnc23)c(Br)c1	-1	55	0.8	0.9	52
COc1ccccc1-n1cnc2cc(NCc3ccco3)ccc21	2	12	0.8	0.7	15
CCOC(=O)c1cc2c(ccn2C)n1CC(=O)N1CCC(Cc2ccccc2)CC1	95*	75	1	0.8	73
CC(C)NCCCOc1ccc(C(C)(C)c2ccccc2)cc1	99*	64	1	1	79

Screening data: PubChem, several laboratories
